According to ChEMBL document CHEMBL5661979, “Pharmacological inhibition of BMK1 suppresses tumor growth through promyelocytic leukemia protein” (Cancer Cell, 2010):
The source made the active and inactive calls. The rule behind the calls is not given here.

Tests used:
[1] = target: Cyclin-dependent kinase 11B (Homo sapiens, UniProt P21127); assay: Inhibition of PITSLRE in human HeLa cells lysate at 2 uM pre incubated for 15 mins followed by ATP acyl phosphate probe addition and measured after 10 mins by LC-MS/MS analysis relative to control; format: subcellular; conditions: time 25.0 min
Cyclin-dependent kinase 11B, sequence (P21127 whole entry): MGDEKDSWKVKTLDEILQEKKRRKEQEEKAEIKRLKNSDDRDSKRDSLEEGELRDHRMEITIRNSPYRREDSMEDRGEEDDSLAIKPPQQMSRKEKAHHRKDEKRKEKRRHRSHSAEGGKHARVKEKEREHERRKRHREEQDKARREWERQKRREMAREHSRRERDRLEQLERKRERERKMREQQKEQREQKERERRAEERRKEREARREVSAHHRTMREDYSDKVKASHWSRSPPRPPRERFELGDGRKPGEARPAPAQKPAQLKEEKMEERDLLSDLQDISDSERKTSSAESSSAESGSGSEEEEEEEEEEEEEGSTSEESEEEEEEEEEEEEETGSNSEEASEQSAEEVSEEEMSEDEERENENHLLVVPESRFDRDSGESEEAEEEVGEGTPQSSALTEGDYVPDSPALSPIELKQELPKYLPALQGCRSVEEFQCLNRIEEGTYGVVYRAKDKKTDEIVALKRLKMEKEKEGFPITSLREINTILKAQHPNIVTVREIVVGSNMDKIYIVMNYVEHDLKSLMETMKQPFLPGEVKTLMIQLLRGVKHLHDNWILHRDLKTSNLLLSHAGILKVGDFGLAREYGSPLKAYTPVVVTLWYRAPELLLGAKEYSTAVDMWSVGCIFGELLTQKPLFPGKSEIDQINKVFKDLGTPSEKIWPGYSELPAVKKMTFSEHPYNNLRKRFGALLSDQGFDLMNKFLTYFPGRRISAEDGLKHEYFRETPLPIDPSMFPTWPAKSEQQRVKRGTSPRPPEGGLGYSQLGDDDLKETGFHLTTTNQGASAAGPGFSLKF

[2] = target: T1, Phosphatidylinositol 5-phosphate 4-kinase type-2 gamma (Homo sapiens) (UniProt Q8TBX8); assay: Inhibition of PIP5K2C LIP2 site in human HeLa cells lysate at 2 uM pre incubated for 15 mins followed by ATP acyl phosphate probe addition and measured after 10 mins by LC-MS/MS analysis relative to control; format: subcellular; conditions: time 25.0 min
T1 sequence (whole entry): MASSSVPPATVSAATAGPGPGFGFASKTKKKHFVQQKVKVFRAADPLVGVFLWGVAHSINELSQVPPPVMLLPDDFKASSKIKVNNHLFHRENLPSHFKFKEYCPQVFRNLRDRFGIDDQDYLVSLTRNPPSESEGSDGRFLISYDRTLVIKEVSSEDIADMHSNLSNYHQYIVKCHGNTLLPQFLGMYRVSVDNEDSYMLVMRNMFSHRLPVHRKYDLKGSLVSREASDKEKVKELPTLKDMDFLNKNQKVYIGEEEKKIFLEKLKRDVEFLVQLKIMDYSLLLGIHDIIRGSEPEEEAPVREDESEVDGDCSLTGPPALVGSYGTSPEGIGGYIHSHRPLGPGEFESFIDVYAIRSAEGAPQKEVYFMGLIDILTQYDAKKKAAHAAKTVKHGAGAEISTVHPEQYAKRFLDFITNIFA

[3] = target: Serine/threonine-protein kinase Nek1 (Homo sapiens) (UniProt Q96PY6); assay: Inhibition of NEK1 in human HeLa cells lysate at 2 uM pre incubated for 15 mins followed by ATP acyl phosphate probe addition and measured after 10 mins by LC-MS/MS analysis relative to control; format: subcellular; conditions: time 25.0 min
[4] = target: Cyclin-dependent kinase 7 (Homo sapiens, UniProt P50613); assay: Inhibition of CDK7 in human HeLa cells lysate pre incubated for 15 mins followed by ATP acyl phosphate probe addition and measured after 10 mins by LC-MS/MS analysis; format: subcellular
Method in brief: (§1)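 KiNativ profiling in HeLa lysate (5 mg/mL total protein). Lysate incubated 15 min with inhibitor at 50, 10, 2, 0.8 or 0 μM. ATP or ADP acylphosphate probe then added (5 μM final) and reacted 10 min. Reaction stopped with urea and analysed by targeted MS, using up to four fragment ions per kinase peptide-probe conjugate. % inhibition taken against untreated lysate. Run in duplicate.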

RPS6KA1/RPS6KA2/RPS6KA3 [5] = target: T2, RPS6KA1/RPS6KA2/RPS6KA3 (Homo sapiens, UniProt P51812+Q15349+Q15418); assay: Inhibition of RSK1/2/3 in human HeLa cells lysate at 2 uM pre incubated for 15 mins followed by ADP acyl phosphate probe addition and measured after 10 mins by LC-MS/MS analysis relative to control; format: subcellular; conditions: time 25.0 min
T2 sequence (P51812 whole entry, looked up): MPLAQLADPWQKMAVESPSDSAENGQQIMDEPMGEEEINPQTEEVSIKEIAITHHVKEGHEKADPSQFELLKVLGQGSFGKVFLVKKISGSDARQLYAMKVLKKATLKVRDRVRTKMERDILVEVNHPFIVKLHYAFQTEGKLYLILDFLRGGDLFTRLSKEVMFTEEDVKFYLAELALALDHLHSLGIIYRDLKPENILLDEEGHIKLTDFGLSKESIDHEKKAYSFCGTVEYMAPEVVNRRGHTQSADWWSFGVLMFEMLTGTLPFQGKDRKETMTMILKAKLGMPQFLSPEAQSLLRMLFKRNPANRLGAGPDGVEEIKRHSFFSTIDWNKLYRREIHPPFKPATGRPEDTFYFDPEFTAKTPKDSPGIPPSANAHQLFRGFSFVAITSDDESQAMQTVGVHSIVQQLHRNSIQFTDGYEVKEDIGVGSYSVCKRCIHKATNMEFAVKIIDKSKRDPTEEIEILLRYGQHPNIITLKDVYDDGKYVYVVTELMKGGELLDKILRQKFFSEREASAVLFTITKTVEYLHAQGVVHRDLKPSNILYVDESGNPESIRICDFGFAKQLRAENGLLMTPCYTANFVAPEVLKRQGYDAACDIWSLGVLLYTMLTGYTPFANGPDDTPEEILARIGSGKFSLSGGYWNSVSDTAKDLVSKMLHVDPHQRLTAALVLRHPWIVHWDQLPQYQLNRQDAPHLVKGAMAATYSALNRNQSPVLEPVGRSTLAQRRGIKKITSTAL
T2 sequence (Q15349 whole entry, looked up): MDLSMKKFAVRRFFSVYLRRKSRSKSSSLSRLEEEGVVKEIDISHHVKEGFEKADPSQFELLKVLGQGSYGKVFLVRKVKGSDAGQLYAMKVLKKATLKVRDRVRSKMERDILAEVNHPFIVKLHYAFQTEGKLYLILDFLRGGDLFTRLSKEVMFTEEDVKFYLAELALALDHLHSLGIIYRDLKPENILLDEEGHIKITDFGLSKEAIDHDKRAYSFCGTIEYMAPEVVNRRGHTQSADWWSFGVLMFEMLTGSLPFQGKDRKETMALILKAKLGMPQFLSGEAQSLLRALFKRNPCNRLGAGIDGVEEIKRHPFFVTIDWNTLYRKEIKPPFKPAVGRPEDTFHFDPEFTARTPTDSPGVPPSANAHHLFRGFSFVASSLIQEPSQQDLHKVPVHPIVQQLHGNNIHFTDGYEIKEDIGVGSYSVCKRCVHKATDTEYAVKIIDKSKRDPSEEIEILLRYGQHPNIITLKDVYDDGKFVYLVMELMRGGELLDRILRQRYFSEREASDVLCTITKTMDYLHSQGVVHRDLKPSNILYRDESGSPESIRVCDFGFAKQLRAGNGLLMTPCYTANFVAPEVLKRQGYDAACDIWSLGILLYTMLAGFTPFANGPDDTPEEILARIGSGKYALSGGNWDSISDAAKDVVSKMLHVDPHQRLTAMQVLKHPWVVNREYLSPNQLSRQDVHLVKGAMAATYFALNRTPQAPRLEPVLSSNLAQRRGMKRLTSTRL
T2 sequence (Q15418 whole entry, looked up): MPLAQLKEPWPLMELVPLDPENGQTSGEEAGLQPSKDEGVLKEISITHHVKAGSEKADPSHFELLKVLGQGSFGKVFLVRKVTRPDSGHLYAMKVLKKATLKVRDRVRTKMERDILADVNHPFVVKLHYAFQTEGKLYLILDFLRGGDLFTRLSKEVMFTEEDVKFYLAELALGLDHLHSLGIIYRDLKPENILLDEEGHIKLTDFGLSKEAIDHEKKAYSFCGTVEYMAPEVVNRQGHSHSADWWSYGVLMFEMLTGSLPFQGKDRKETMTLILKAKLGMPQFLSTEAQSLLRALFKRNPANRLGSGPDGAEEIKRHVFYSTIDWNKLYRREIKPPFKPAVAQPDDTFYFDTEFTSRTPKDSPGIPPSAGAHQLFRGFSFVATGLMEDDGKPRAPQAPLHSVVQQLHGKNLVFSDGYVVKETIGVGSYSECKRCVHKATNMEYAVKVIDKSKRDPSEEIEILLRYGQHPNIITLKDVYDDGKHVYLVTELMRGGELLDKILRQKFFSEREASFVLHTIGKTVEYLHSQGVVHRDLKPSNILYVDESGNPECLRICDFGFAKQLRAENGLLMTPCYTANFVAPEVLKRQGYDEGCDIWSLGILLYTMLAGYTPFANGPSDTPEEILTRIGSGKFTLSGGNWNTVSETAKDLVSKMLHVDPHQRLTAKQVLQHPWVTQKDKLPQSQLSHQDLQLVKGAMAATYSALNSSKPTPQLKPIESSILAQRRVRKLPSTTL

HeLa = assay: Antiproliferative activity against human HeLa cells over expressing BMK1 assessed as reduction in cell viability at 5 uM after 48 hrs by MTT assay; format: functional, cell-based
Method in brief: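 HeLa cells were infected with empty adenovirus or adenovirus encoding dominant-negative BMK1(AEF). After 24 hr they were treated with or without 5 μM drug for 48 hr and read by MTT. % growth inhibition = (1 − MTT of group / MTT of Ad-EV-only cells) × 100. n = 3.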

[6] = target: Transcription intermediary factor 1-beta (Homo sapiens, UniProt Q13263); assay: Inhibition of TIF1b in human HeLa cells lysate pre incubated for 15 mins followed by ATP acyl phosphate probe addition and measured after 10 mins by LC-MS/MS analysis; format: subcellular
[7] = target: Serine/threonine-protein kinase PLK4 (Homo sapiens) (UniProt O00444); assay: Inhibition of PLK4 (unknown origin) assessed as remaining activity at 10 uM by ATP-competition binding assay relative to control
Serine/threonine-protein kinase PLK4 (Homo sapiens), sequence (O00444 whole entry): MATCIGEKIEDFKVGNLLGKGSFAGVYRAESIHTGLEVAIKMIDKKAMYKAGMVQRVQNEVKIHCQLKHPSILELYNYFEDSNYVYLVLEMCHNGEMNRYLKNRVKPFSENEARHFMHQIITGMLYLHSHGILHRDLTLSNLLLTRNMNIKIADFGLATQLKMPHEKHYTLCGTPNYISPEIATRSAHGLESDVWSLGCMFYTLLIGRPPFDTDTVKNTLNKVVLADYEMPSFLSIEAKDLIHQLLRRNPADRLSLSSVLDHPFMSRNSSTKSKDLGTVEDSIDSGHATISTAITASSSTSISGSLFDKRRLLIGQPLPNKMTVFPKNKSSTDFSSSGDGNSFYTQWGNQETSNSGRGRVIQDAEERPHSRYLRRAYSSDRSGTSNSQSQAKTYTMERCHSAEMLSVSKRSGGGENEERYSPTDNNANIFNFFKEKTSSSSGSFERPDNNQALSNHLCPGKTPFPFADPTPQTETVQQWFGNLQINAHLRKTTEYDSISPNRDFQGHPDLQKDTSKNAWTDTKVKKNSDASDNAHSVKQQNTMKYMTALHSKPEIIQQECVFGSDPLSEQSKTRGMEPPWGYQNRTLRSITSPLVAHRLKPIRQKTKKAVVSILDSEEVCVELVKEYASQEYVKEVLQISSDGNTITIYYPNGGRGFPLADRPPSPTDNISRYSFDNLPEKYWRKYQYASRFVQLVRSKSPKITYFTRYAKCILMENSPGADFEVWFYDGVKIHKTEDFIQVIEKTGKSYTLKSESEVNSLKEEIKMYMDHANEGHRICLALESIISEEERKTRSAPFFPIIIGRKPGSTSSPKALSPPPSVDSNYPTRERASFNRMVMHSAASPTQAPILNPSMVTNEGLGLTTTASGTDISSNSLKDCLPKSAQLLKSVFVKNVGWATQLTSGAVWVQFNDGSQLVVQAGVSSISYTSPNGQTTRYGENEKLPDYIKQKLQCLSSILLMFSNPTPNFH

[8] = target: Tyrosine-protein kinase CSK (Homo sapiens, UniProt P41240); assay: Inhibition of CSK in human HeLa cells lysate at 2 uM pre incubated for 15 mins followed by ATP acyl phosphate probe addition and measured after 10 mins by LC-MS/MS analysis relative to control; format: subcellular; conditions: time 25.0 min
Tyrosine-protein kinase CSK, sequence (P41240 2-450 limits assumed): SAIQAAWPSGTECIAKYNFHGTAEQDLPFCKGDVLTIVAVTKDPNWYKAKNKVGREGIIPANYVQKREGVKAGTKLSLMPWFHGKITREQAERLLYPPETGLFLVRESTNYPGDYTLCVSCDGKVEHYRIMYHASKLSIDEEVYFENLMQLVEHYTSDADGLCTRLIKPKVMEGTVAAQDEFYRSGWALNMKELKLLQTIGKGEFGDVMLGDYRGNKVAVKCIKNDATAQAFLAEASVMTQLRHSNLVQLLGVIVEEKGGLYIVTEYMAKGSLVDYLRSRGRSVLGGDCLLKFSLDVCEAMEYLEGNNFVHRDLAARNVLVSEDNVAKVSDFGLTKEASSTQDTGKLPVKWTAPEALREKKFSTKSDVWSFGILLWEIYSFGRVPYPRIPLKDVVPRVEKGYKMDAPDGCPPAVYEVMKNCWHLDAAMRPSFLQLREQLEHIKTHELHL

[9] = target: Cyclin-dependent kinase 5 (Homo sapiens, UniProt Q00535); assay: Inhibition of CDK5 in human HeLa cells lysate pre incubated for 15 mins followed by ATP acyl phosphate probe addition and measured after 10 mins by LC-MS/MS analysis; format: subcellular; method in brief: as §1
[10] = target: Serine/threonine-protein kinase 16 (Homo sapiens, UniProt O75716); assay: Inhibition of MPSK1 in human HeLa cells lysate at 50 uM pre incubated for 15 mins followed by ATP acyl phosphate probe addition and measured after 10 mins by LC-MS/MS analysis relative to control; format: subcellular; conditions: time 25.0 min
[11] = target: T3, Dual specificity mitogen-activated protein kinase kinase 7 (Homo sapiens) (UniProt O14733); assay: Inhibition of MAP2K7 in human HeLa cells lysate at 10 uM pre incubated for 15 mins followed by ADP acyl phosphate probe addition and measured after 10 mins by LC-MS/MS analysis relative to control; format: subcellular; conditions: time 25.0 min
T3 sequence (whole entry): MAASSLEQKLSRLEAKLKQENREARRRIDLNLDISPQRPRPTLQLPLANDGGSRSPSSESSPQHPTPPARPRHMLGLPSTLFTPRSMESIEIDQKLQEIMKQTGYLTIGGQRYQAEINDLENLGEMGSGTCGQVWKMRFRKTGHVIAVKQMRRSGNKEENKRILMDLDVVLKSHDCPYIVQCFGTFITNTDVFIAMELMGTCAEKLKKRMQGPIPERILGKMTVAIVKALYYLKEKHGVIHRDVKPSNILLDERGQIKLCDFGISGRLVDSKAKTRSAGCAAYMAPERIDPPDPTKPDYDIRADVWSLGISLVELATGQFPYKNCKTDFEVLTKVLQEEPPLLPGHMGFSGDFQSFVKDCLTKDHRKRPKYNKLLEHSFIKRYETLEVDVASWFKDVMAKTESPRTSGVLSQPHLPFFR

[12] = target: Cyclin-dependent kinase 13 (Homo sapiens, UniProt Q14004); assay: Inhibition of CHED in human HeLa cells lysate at 10 uM pre incubated for 15 mins followed by ADP acyl phosphate probe addition and measured after 10 mins by LC-MS/MS analysis relative to control; format: subcellular; conditions: time 25.0 min; method in brief: as §1
[13] = target: Phosphatidylinositol 4-kinase beta (Homo sapiens, UniProt Q9UBF8); assay: Inhibition of PIK4CB in human HeLa cells lysate pre incubated for 15 mins followed by ATP acyl phosphate probe addition and measured after 10 mins by LC-MS/MS analysis; format: subcellular
[14] = target: Calcium/calmodulin-dependent protein kinase type II subunit delta (Homo sapiens, UniProt Q13557); assay: Inhibition of CAMK2d in human HeLa cells lysate at 2 uM pre incubated for 15 mins followed by ATP acyl phosphate probe addition and measured after 10 mins by LC-MS/MS analysis relative to control; format: subcellular; conditions: time 25.0 min
Calcium/calmodulin-dependent protein kinase type II subunit delta, sequence (Q13557 whole entry, the tested form may be a part): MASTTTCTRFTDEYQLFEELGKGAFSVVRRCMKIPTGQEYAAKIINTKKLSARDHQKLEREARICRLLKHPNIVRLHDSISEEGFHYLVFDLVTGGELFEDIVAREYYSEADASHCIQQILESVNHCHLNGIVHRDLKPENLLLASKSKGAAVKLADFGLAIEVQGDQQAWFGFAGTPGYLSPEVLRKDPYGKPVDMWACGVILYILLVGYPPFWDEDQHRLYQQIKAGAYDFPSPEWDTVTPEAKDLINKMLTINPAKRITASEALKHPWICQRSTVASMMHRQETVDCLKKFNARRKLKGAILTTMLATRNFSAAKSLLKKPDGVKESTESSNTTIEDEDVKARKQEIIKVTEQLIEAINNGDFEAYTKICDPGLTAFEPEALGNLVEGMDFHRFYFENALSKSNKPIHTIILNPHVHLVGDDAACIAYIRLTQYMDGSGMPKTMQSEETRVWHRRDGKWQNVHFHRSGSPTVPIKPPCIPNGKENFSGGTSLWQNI
Method in brief: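 KiNativ-type profiling in HeLa lysate (5 mg/mL total protein). Lysate preincubated 15 min with inhibitor at 50, 10, 2, 0.8 or 0 μM, then ATP or ADP acylphosphate probe added (5 μM final) for 10 min. Reaction stopped with urea and analysed by targeted MS, using up to four fragment ions per kinase peptide-probe conjugate. % inhibition calculated against untreated lysate. Duplicate reactions.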

RPS6KA1/RPS6KA2/RPS6KA3 [15] = target: T2, RPS6KA1/RPS6KA2/RPS6KA3; assay: Inhibition of RSK1/2/3 in human HeLa cells lysate at 10 uM pre incubated for 15 mins followed by ATP acyl phosphate probe addition and measured after 10 mins by LC-MS/MS analysis relative to control; format: subcellular; conditions: time 25.0 min

Work on `CCOc1cc(N2CCC(O)CC2)ccc1Nc1ncc2c(n1)N(C)c1ccccc1C(=O)N2C` yielded an inhibition [1] of 4.9%, an inhibition [2] of 0.7% and an inhibition [3] of 6.1%. The IC50 [4] was over 50 µM, the inhibition (RPS6KA1/RPS6KA2/RPS6KA3 [5]) was 9.4% and the Activity (HeLa) was “Active”. It also gave an IC50 [6] of over 50 µM, an Activity [7] of 2.8% and an inhibition [8] of -4.4%. It also gave an IC50 [9] of over 50 µM, an inhibition [10] of -8.9% and an inhibition [11] of -9.9%. It also gave an inhibition [12] of 10.7%, an IC50 [13] of 34 µM and an inhibition [14] of -1.1%. It also gave an inhibition (RPS6KA1/RPS6KA2/RPS6KA3 [15]) of -7.4%.
